Bioassay records from PubChem BioAssay.
Most compounds without a hit are left out; they make up all but 2.4% or so of the library.
STEP inh = STEP phosphatase inhibitors, primary screen, biochemical, fluorescence intensity, uHTS. Tyrosine-protein phosphatase non-receptor type 5 (Homo sapiens), P54829. recombinant STEP, OMFP fluorogenic substrate. inhibition, % at 20 µM. actives 0.25% (n = 360,000). AID 588621, 2011;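 active = inhibition at 20 µM, scaled per plate between control wells, above about 37%, limit read from the data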;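 note: 0% = DMSO with enzyme and substrate and 100% = substrate only without enzyme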
Target sequence (P54829 whole entry, looked up): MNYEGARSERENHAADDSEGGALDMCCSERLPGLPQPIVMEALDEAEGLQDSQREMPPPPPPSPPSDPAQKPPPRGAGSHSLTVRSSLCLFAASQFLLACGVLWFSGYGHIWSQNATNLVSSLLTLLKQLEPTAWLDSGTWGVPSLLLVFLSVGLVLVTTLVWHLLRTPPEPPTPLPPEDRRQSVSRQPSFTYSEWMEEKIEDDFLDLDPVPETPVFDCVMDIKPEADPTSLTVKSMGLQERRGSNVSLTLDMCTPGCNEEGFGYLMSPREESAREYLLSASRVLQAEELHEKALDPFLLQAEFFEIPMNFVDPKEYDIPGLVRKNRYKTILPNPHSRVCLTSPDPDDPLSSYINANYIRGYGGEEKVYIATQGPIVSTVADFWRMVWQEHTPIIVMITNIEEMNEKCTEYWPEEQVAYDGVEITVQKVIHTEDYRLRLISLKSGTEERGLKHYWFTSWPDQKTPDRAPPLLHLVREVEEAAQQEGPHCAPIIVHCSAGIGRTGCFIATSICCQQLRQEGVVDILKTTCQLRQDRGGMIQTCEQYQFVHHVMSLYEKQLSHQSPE
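Also added – OMFP at 25 µM · Test system – STEP tyrosine phosphatase · Technique – FITC-channel fluorescence of OMFP product · Schedule – 20 min at room temperature, dark · Evaluation – control-normalized % inhibition with plate pattern correction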
SUMO1 PPI mod = modulators of SUMO1 protein-protein interactions, primary screen, biochemical, uHTS. inhibition, % at 20 µM. SUMO1 binding to a labelled peptide, TR-FRET, 1 h. AID 602429, 2012. Small ubiquitin-related modifier 1 (Homo sapiens), P63165. actives 0.33% (n = 360,000); in the data active = inhibition above about 37%
Target sequence (P63165 whole entry, looked up): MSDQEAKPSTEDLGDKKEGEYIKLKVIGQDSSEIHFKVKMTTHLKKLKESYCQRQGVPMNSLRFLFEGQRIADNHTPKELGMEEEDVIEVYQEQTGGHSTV
LMPTP inh = LMPTP phosphatase inhibitors, primary screen, biochemical, fluorescence intensity, uHTS | AID 651560, 2012 | recombinant LMPTP-A, OMFP fluorogenic substrate | actives 0.22% (n = 360,000) | inhibition, % at 20 µM;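 active = compounds that cut the enzyme signal by at least half of the control window in the single-dose screen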;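 note: plate controls were DMSO wells with enzyme plus substrate for no effect and substrate without enzyme for full effect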
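Material: LMPTP-A; amount: 0.625 nM enzyme; doses: single 20 µM dose; times: reaction 50 min, room temperature, dark; technique: fluorescence intensity of OMFP turnover product; benchmarks: no-enzyme and uninhibited controls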
DNMT1 inh = human DNMT1 methyltransferase inhibitors, primary screen, biochemical, molecular beacon, fluorescence, HinP1I cleavage, uHTS | actives 0.83% (n = 360,000) | AID 588458, 2011 | DNA (cytosine-5)-methyltransferase 1 (Homo sapiens), P26358 | inhibition (reported as % activation of signal), % at 10 µM; in the data active = inhibition above about 50%
NadD block = inhibitors of S. aureus NadD, primary screen, biochemical, colorimetric, uHTS; purified NadD enzyme, colorimetric absorbance read-out; inhibition, % at 20 µM; actives 0.78% (n = 360,000); AID 602399, 2012; in the data active = inhibition above about 26%
Scp1 inh = Scp-1 phosphatase inhibitors, primary screen, biochemical, colorimetric, uHTS | Carboxy-terminal domain RNA polymerase II polypeptide A small phosphatase 1 (Homo … | Recombinant Scp1, phosphopeptide, malachite green phosphate absorbance | inhibition, % at 20 µM | actives 0.88% (n = 340,000);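 active = inhibition above about 50% at 20 µM, limit read from the data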;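 note: plate controls were DMSO wells with enzyme for no effect and wells lacking enzyme for full effect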
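Assay system: SCP-1 catalytic fragment, aa 76-261 | Buffer or medium: Tris acetate buffer pH 5.5 with MgCl2 and Tween-20 | Compound: One concentration, 20 µM, with 1.0% DMSO | Also added: Phospho 17-mer peptide substrate | Signal: Absorbance at 630 nm | Incubation: 45 min enzyme reaction at room temperature | Measure: % inhibition of SCP-1 phosphate liberation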
Scp-1 conf = Scp-1 phosphatase inhibitors, retest, confirmation, biochemical, colorimetric, single concentration | shares compounds with Scp1 inh | recombinant SCP-1 catalytic domain, phosphate release, malachite green absorbance | inhibition, % at 20 µM | actives 61% (n = 2,500) | AID 540281, 2011;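 note: plate controls were DMSO with enzyme for no effect and buffer wells lacking enzyme for full effect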
MG interference = colorimetric readout interference by compounds, confirmation, artefact control for Scp-1 inhibitor project, biochemical, single concentration; apparent inhibition (interference), % at 20 µM; AID 540313, 2011; shares compounds with Scp1 inh; Colorimetric interference counterscreen, malachite green absorbance 630 nm; 2,500 tested, under 10 active;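 note: compounds added after enzyme reaction finished so only phosphate colour detection is probed; plate controls were DMSO wells with completed Scp-1 reaction for no effect and substrate wells lacking enzyme for full effect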
Scp-1 Tm shift = Scp-1 binding by thermal shift, confirmation, orthogonal assay for Scp-1 inhibitor project, biophysical, differential scanning fluorimetry; Recombinant SCP1, Sypro Orange thermal shift Tm; shares compounds with Scp1 inh; actives 25% (n = 1,500); thermal shift relative to vanadate control, % at 40 µM;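 active = substances whose mean melting-temperature shift, as a percentage of the reference inhibitor's shift, reaches about 5.3%, limit read from the data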;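 note: 0% = Tm of DMSO wells and 100% = Tm with sodium orthovanadate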
* marks the source's active call; other numbers are inactive results; . = not tested or not shown.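 Rule for the calls, unless noted: active = inhibition of at least 30% at 20 µM; inactive = the rest.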

SMILES	STEP inh	SUMO1 PPI mod	LMPTP inh	DNMT1 inh	NadD block	Scp1 inh	Scp-1 conf	MG interference	others
O=C1CCC(CCC(=O)N2CCCC(C(=O)c3cccc(C(F)(F)F)c3)C2)=NN1 (centres undefined)	1	3	0	-14	3	-8	-9	-4
COc1ccc(CCNC(=O)CSc2nnc3c(n2)[nH]c2ccc(F)cc23)cc1OC	-2	-17	-2	-3	-2	-10	.	.
COc1ccc(CCN2CC(C(=O)OC(C)C(=O)Nc3cccc(Cl)c3)CC2=O)cc1OC (centres undefined)	-5	-2	-1	2	1	-11	-16	-14
CCC(Oc1ccccc1)C(=O)Nc1nc2c(s1)C(=O)CC(C)(C)C2 (centres undefined)	1	-5	0	1	-5	-8	-9	-10
Cc1ccc2[nH]c(O)c(N=NC(=O)c3ccc(NS(=O)(=O)c4cccs4)cc3)c2c1	58*	31	44	-8	43*	100*	58*	-16	Scp-1 Tm shift=-10
COCCN1C(=O)N(c2cccc(OC)c2)C(=O)C1CC(=O)Nc1cccc(F)c1 (centres undefined)	-2	4	0	-2	0	0	.	.
O=c1nc2cccc3c2=c(/c1=C(\O)c1ccccc1)c1ccccc1c3=O	4	5	8	38	8	72*	58*	-20	Scp-1 Tm shift=3
CCn1c(-c2cc(-c3ccc(OC(C)C)cc3)nc3ccccc23)n[nH]c1=S	5	20	3	-1	3	-3	.	.
CC(C)(C)NC(=O)C1N(c2cccnc2)C(=O)C2C(C(=O)Nc3ccccc3F)C3(C)C=CC21O3 (centres undefined)	-2	4	-1	0	0	-4	.	.
O=C1[C@@H]2[C@H](C(=O)N1O)[C@H]1C=C[C@@H]2C1	4	-4	-3	4	-1	16	.	.
CC(=O)c1sc(C(=O)O)c(-c2ccco2)c1-c1ccco1	14	-4	0	37	-2	59*	32*	-11	Scp-1 Tm shift=-9
CCCn1c(C(C)Nc2nc(-c3ccc(OC)cc3)cs2)nc2ccccc21 (centres undefined)	4	-7	1	-8	2	-4	.	.
COc1cc(OC)c(-c2c3cc(O)c(=O)cc-3oc3cc(O)c(O)cc23)cc1OC	-206	-77	22	17	13	-7	.	.
NS(=O)(=O)c1ccc(CCNC(=O)c2ccc3nccnc3c2)cc1	8	11	55*	43	14	99*	76*	-7	Scp-1 Tm shift=1
Cn1c(NC(=O)CCc2ccccc2)cc(=O)n(C)c1=O	-1	7	-1	5	4	7	-21	-16
COc1ccc(NC(=O)N(C)C[C@H]2Oc3c(NC(=O)c4ccncc4)cccc3C(=O)N([C@H](C)CO)C[C@@H]2C)cc1	-4	1	0	16	2	61*	7	-14
COc1ccc2[nH]cc(C(O)CN3CCC(C(N)=O)CC3)c2c1 (centres undefined)	0	-2	1	-3	4	71*	2	-1
O=S(=O)([O-])CCC[n+]1ccc(Oc2ccccc2)cc1	6	-3	-2	1	17	95*	94*	0	Scp-1 Tm shift=-25
O=C(COC(=O)CCCC1=NS(=O)(=O)c2ccccc2N1)Nc1ccc(Br)cc1	-5	-8	0	-1	-6	51*	-21	-19
CCN(C[C@H]1N[C@@](Cc2ccccc2)(C(=O)OC)[C@H]2C(=O)N(C)C(=O)[C@@H]12)C(=O)COC	-4	2	1	4	2	50*	-2	-3
COC(=O)c1ccn(CC(=O)NC2CCCCC2)n1	4	1	1	9	3	66*	48*	-3	Scp-1 Tm shift=-3
Cc1nc(SCCO)c([N+](=O)[O-])[nH]1	0	-11	1	-1	1	-7	.	.
O=C(c1cc2sccc2n1Cc1ccc(F)cc1)N1CCCc2ccccc21	2	2	5	1	-5	-16	.	.
Cc1cccc(NC(=O)C2CCCN2C(=O)OCC(C)C)c1C (centres undefined)	-3	-3	-1	-2	10	-11	.	.
COc1cc(/C=C2\C(=N)N3N=C(S(C)(=O)=O)SC3=NC2=O)ccc1OC(=O)c1ccco1	1	4	1	20	11	52*	68*	-14	Scp-1 Tm shift=11*
SMILES	STEP inh	SUMO1 PPI mod	LMPTP inh	DNMT1 inh	NadD block	Scp1 inh	Scp-1 conf	MG interference	others
CC(=O)Nc1ccc(S(=O)(=O)N/N=C/c2ccc(C)o2)cc1	33	-1	14	28	-3	67*	20	-10
CN1C(=O)N(CC(=O)NCc2ccc(Cl)cc2Cl)C(=O)C12CCCCC2	0	-2	0	5	-5	-2	.	.
O=C(COC(=O)c1ccccc1NCCO)Nc1cccc(S(=O)(=O)NC2=NCCCCC2)c1	-1	4	2	5	-2	58*	48*	-11	Scp-1 Tm shift=-14
O=C(NCc1ccco1)c1cc(-c2ccncc2)nc2ccccc12	1	-12	-2	1	1	-2	.	.
CCC1(c2ccc(F)cc2)NC(=O)N(CC(=O)NCC(=O)Nc2cccc(C)c2C)C1=O (centres undefined)	0	2	0	2	-4	-3	-15	-11
CC(C)(C)NC(=O)C(c1ccccc1)N(C(=O)c1ccco1)C1CC1 (centres undefined)	1	-7	-2	-1	5	-2	.	.
N#CC1=C2SCN(Cc3ccccc3)CN2C(=O)CC1c1ccc2c(c1)OCO2 (centres undefined)	3	9	11	-10	13	-7	.	.
CC(OC(=O)c1cccs1)C(=O)NC1CCCCC1C (centres undefined)	2	1	0	5	-3	-6	.	.
O=[N+]([O-])c1cc2c(c3cccnc13)COCO2	0	-21	13	23	-5	62*	52*	-10	Scp-1 Tm shift=-2
CC(=O)Nc1ccc(N=Cc2nc(-c3ccc(C)cc3)oc2O)cc1	2	-13	6	-8	-9	76*	16	-15
CCn1ncc(Br)c1C(=O)NC(C)c1ccccc1 (centres undefined)	-19	3	-1	1	-5	81*	-1	-5
